In one data set the test system is A-375. Briefly: Phototoxicity against human A375 cells preincubated for 5 mins followed by compound washout and subsequent UV irradiation at 1.5 J/cm2 for 5 mins measured after 72 hrs by MTT assay. It counts as functional, cell-based. Particulars: A-375, light or radiation study. The essentials: (§1)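 Compounds were diluted in DMSO (0.5% final), applied in triplicate for 5 min, then washed out with PBS. After medium removal, cells were irradiated on ice for 5 min at 365 nm (1.5 J/cm²) and then kept 72 h at 37 °C. Viability was read by MTT at 540 nm and expressed relative to 0.5% DMSO controls given the same treatment. EC50 is the concentration killing 50%, as the mean ± SD of at least three experiments.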
A general note: Tetrazolium dyes change colour on reduction, which living cells bring about.

Data set [1] can be described thus: Dark toxicity against human MCF7 cells preincubated for 5 mins followed by compound washout and measured after 72 hrs by MTT assay. It counts as cell-based. The essentials: (§2)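 Cells were plated and allowed to attach overnight. Compounds were diluted in DMSO (0.5% final), with each concentration in triplicate, and applied for 5 min. Cells were then washed in PBS and given fresh medium. Without irradiation, cells were held 72 h at up to 50 μM. MTT (5 mg/mL stock) was added for 4 h, crystals were dissolved in SDS/HCl overnight, and absorbance was read at 540 nm. CC50 is the concentration killing 50% of cells, taken as the mean of at least three experiments.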

Data set [2] has as its system MCF7. The data set can be described thus: Induction of mitochondrial dysfunction in human MCF7 cells assessed as perinuclear clustering at 2 uM after 20 mins in presence of UV irradiation by Mitotracker Orange CMTM-ROS staining-based confocal microscopic analysis. It counts as functional, cell-based. A digest of the protocol:
(§3)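 MCF7 cells (4x10⁵) were plated on glass slides for 24 h. They were then loaded with MitoTracker Orange CMTM-ROS (150 nM) for 45 min in phenol-red-free, serum-free medium, before 2 µM compound and UV photoactivation. Cells were fixed in 2% PFA 20 min or 2 h after UV and imaged confocally (ex 543 nm, em 560–620 nm). PMA (400 nM) served as ROS-inducer control.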

For data set [3], the system named is MCF7. The data set can be described thus: Induction of mitochondrial dysfunction in human MCF7 cells assessed as organelles fusion at 2 uM after 120 mins in presence of UV irradiation by Mitotracker Orange CMTM-ROS staining-based confocal microscopic analysis. It counts as functional, cell-based. A digest of the protocol: as §3
Data set [4] is described as follows: Drug localization in cytoplasm of human MCF7 cells at 2 uM measured after 30 to 60 mins by confocal microscopic analysis. It counts as ADME, subcellular. As to conditions: mcf7, 2 µM.
For data set [5], the system named is MCF7. Briefly: Induction of ROS generation in human MCF7 cells at 0.5 to 2 uM preincubated for 30 mins followed by irradiation at 1.5 J/cm2 for 2 hrs in presence of NAC by H2DCFDA probe-based fluorescence assay. It counts as functional, cell-based. The essentials:
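This is the DCF assay in MCF7 cells run as for irradiated samples (30 min compound, 10 µM H2DCFDA, 1.5 J/cm²). Before treatment, cells were pre-incubated with N-acetylcysteine at […]. Fluorescence was read 2 h after light exposure, relative to irradiated untreated controls, with three independent experiments.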

Data set [6] is described as follows: Dark toxicity against human HT-29 cells preincubated for 5 mins followed by compound washout and measured after 72 hrs by MTT assay. It counts as cell-based. The essentials: as §2
A short description of data set [7]: Drug localization in cytoplasm of human MCF7 cells assessed as punctate formation at 2 uM measured within 10 mins by confocal microscopic analysis. It counts as ADME, subcellular. Particulars: mcf7, 10 min.
Data set [8] concerns MCF7. The data set can be described thus: Cell cycle arrest in human MCF7 cells assessed as accumulation of cells at G2/M phase at EC50 after 24 hrs under UV-irradiation by propidium iodide staining-based flow cytometric analysis (reference value: 26.3%). It counts as functional.
Data set [9] can be described thus: Dark toxicity against human A375 cells preincubated for 5 mins followed by compound washout and measured after 72 hrs by MTT assay. It counts as cell-based, A-375. The essentials:
as §2

The subject of data set [10] is MCF7. Briefly: Cell cycle arrest in human MCF7 cells assessed as accumulation of cells at G2/M phase at EC25 after 24 hrs under UV-irradiation by propidium iodide staining-based flow cytometric analysis (reference value: 26.3%). It counts as functional. A general note: In flow cytometry, cells or beads pass a laser one at a time.
In a further data set the test system is HT-29. Briefly: Phototoxicity against human HT-29 cells preincubated for 5 mins followed by compound washout and subsequent UV irradiation at 1.5 J/cm2 for 5 mins measured after 72 hrs by MTT assay. It counts as functional, cell-based. As to conditions: HT-29, light or radiation study. The essentials: as §1
Data set [11] can be described thus: Phototoxicity index, ratio of CC50 for human MCF10A cells to EC50 for human MCF10A cells under UV irradiation at 1.5 J/cm2. Particulars: read-out: Ratio CC50/EC50. It counts as cell-based, MCF-10A.
In data set [12] the test system is MCF7. Briefly: Cell cycle arrest in human MCF7 cells assessed as accumulation at subG1 phase at EC25 after 24 hrs under UV-irradiation by propidium iodide staining-based flow cytometric analysis (reference value: 4.8%). It counts as functional.
Data set [13] concerns MCF7. The data set can be described thus: Cell cycle arrest in human MCF7 cells assessed as accumulation of cells at S phase at EC50 after 24 hrs under UV-irradiation by propidium iodide staining-based flow cytometric analysis (reference value: 24.7%). It counts as functional.
Data set [14] deals with MCF7. Briefly: Induction of ROS generation in human MCF7 cells at 0.5 to 2 uM preincubated for 30 mins followed by irradiation at 1.5 J/cm2 for 2 hrs by H2DCFDA probe-based fluorescence assay (reference value: 100%). It counts as functional. The essentials:
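MCF7 cells (3x10⁴) were plated 24 h ahead to reach 80–90% confluence. Compounds were applied for 30 min in phenol-red-free, serum-free medium, and H2DCFDA (10 µM) was added 15 min before irradiation (1.5 J/cm², ~365 nm) or no irradiation. DCF fluorescence (485/535 nm) was read 2 h after light and expressed relative to untreated controls (100%). PMA (400 nM) served as positive control; three independent experiments.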

In data set [15] the test system is MCF7. The data set can be described thus: Cell cycle arrest in human MCF7 cells assessed as accumulation of cells at S phase at EC75 after 24 hrs under UV-irradiation by propidium iodide staining-based flow cytometric analysis (reference value: 24.7%). It counts as functional.
A short description of data set [16]: Solubility of the compound in DMSO. It counts as physicochemical.
For data set [17], the system named is MCF7. The data set can be described thus: Cell cycle arrest in human MCF7 cells assessed as accumulation at G0/G1 phase at EC25 after 24 hrs under UV-irradiation by propidium iodide staining-based flow cytometric analysis (reference value: 44.2%). It counts as functional.
The nature of data set [18]: Dark toxicity against human MCF10A cells preincubated for 5 mins followed by compound washout and measured after 72 hrs by MTT assay. It counts as cell-based, MCF-10A. The essentials: as §2
In data set [19] the test system is MCF7. The data set can be described thus: Induction of mitochondrial dysfunction in human MCF7 cells assessed as organelle swelling at 2 uM after 120 mins in presence of UV irradiation by Mitotracker Orange CMTM-ROS staining-based confocal microscopic analysis. It counts as functional, cell-based. A digest of the protocol: as §3
The nature of data set [20]: Selectivity index, ratio of EC50 for human MCF10A cells under UV irradiation at 1.5 J/cm2 to EC50 for human HT-29 cells under UV irradiation at 1.5 J/cm2. It counts as toxicity. Particulars: MCF10A cells versus HT-29 cells, read-out: Ratio EC50. The essentials:
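SI is the EC50 under irradiation in non-tumor MCF10A cells divided by the EC50 under irradiation in the tumor line. Both were MTT read-outs 72 h after 1.5 J/cm² at 365 nm.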

The test system of data set [21] is MCF7. Briefly: Phototoxicity index, ratio of CC50 for human MCF7 cells to EC50 for human MCF7 cells under UV irradiation at 1.5 J/cm2.

Active and inactive are the calls of the source. No cut-off for these calls is given here. Some results are limits rather than exact numbers.

In general, EC50 refers to the concentration needed to bring the measured effect to its halfway point. The low end stands for an effect from little substance, the high end for a need for much substance. One may read the CC50 as the concentration that lowers cell viability or growth by half. A low value points to harm at low concentration.

`COc1ccc(-c2nc3c(nc(C)c4ccc(-c5ccccc5)nc43)o2)cc1`: the concentration for a half-maximal effect (EC50) was 0.011 µM with A-375 and 0.012 µM with HT-29. Also, the CC50 at 72 h in data set [1], in data set [6], in data set [9] and in data set [18] was > 50 µM in each case. Besides, the result in the data set with MCF7 [2], in the data set on MCF7 [3] and in the data set on MCF7 [19] was Active. Besides, the Drug uptake result in data set [4] and in data set [7] was “Active” in each case. Further, the result in the data set with MCF7 [5] was inactive. Further, the Activity is given as 26.9% with MCF7 [8]; 26.8% with MCF7 [10]; 4.3% with MCF7 [12]; 25.6% with MCF7 [13]; 227% in the data set on MCF7 [14]; 26.3% in the data set with MCF7 [15]. Further, the Activity in the data set on MCF7 [17] turned out to be 44.1%. Further, the selectivity ratio in [11] is > 58; in data set [20], 72. Besides, the solubility result in data set [16] was “Soluble”. The “Ratio CC50/EC50” value in the data set on MCF7 [21] is >5000.
